# Test results from ChEMBL document CHEMBL4837261, “Optimization of TopoIV Potency, ADMET Properties, and hERG Inhibition of 5-Amino-1,3-dioxane-Linked Novel Bacterial Topoisomerase Inhibitors: Identification of a Lead with In Vivo Efficacy against MRSA” (J Med Chem, 2021).
# pIC50: −log10 of the molar value.
# How the values were obtained:
# [1] = Metabolic stability in CD1 mouse microsomes assessed as half life; assay type: ADME, Microsome
# [2] = target: KCNQ1 (Homo sapiens, UniProt P51787); test: Inhibition of recombinant human KCNQ1 expressed in CHO-K1 cells at 100 uM by automated Qpatch clamp assay relative to control; assay type: ADME, cell-based; conditions: CHO-K1 cells expressing recombinant human KCNQ1
# [3] = system: Staphylococcus aureus; test: Antibacterial activity against Staphylococcus aureus harbouring GyrA D83N mutant by CLSI method; assay type: functional
# [4] = Volume of distribution at steady state in ICR (CD-1) mouse at 10 mg/kg, iv measured up to 1440 mins by LC-MS/MS analysis; assay type: ADME, organism-based; conditions: in vivo, read-out: Vdss
# Method in brief: (§1)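 Male ICR (CD-1) mice, 22 ± 2 g, given free base in DMSO/Solutol HS-15/0.9% NaCl (5/5/90) at 50 mg/kg PO or 10 mg/kg IV. Three mice per timepoint, 8 timepoints. Plasma taken by cardiac puncture at 10–1440 min (PO) or 3–1440 min (IV). Measured by LC-MS/MS, with parameters from noncompartmental analysis.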
# [5] = system: HepaRG; test: Cytotoxicity against human HepaRG cells at 100 uM by ATP depletion assay; assay type: cell-based
# Method in brief: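 An ATP depletion read-out in HepaRG cells gave cytotoxicity across 0.01–100 μM, reported as % cytotoxicity at 100 μM.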
# [6] = target: DNA gyrase (Staphylococcus aureus) (UniProt P0A0K8+P20831); test: Inhibition of Staphylococcus aureus DNA Gyrase assessed as reduction in supercoiling pBR322 DNA by measuring induction of double strand breaks by ethidium bromide staining based agarose gel electrophoresis; assay type: protein-complex assay; conditions: dose 1-100 µM
# Method in brief: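 Gyrase-mediated cleavage of negatively supercoiled pBR322 ran for 30 min at 37 °C with compound at 0.5–200 μM. Single- and double-strand break products were quantified from gel lane fluorescence, corrected for differential emission of supercoiled versus linear DNA.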
# [7] = system: HeLa; test: Cytotoxicity against human HeLa cells; assay type: cell-based
# Method in brief: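 THP-1, HepG2 and HeLa cells were exposed to compound from 128 to 0.0625 μg/mL. IC50 was obtained by nonlinear regression of the inhibition curves.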
# [8] = target: CYP2C8 (Homo sapiens, UniProt P10632); test: Inhibition of CYP2C8 (unknown origin) at 10 uM relative to control; assay type: ADME
# [9] = Half life in ICR (CD-1) mouse at 10 mg/kg, iv measured up to 1440 mins by LC-MS/MS analysis; assay type: ADME, organism-based; conditions: in vivo
# Method in brief: (§2)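 Male ICR (CD-1) mice, 22 ± 2 g, given the free base in DMSO/Solutol HS-15/0.9% NaCl (5/5/90, v/v/v), IV at 10 mg/kg or PO at 50 mg/kg; 24 mice per route, three per timepoint. Plasma was taken by cardiac puncture at 3–1440 min (IV) or 10–1440 min (PO), measured by LC-MS/MS, and parameters were derived by noncompartmental analysis.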
# [10] = target: Nav1.5 (Homo sapiens, UniProt Q14524); test: Inhibition of recombinant human Nav1.5 expressed in human HEK293 cells at 100 uM measured at peak current by automated Qpatch clamp assay relative to control; assay type: ADME, cell-based; conditions: HEK293 cells expressing recombinant human Nav1.5
# [11] = AUClast in ICR (CD-1) mouse at 10 mg/kg, iv measured up to 1440 mins by LC-MS/MS analysis; assay type: ADME, organism-based; set-up: route intravenous, dose 10 mg/kg, time <=1440; conditions: in vivo; method in brief: as §2
# [12] = target: CYP2C19 (Homo sapiens, UniProt P33261); test: Inhibition of CYP2C19 (unknown origin) at 10 uM relative to control; assay type: ADME
# [13] = target: Cytochrome P450 2B6 (Homo sapiens, UniProt P20813); test: Inhibition of CYP2B6 (unknown origin); assay type: ADME
# [14] = system: Streptococcus pyogenes; test: Antibacterial activity against Streptococcus pyogenes isolates by CLSI method; assay type: functional
# [15] = Tmax in ICR (CD-1) mouse at 50 mg/kg, po measured up to 1440 mins by LC-MS/MS analysis; assay type: ADME, organism-based; conditions: in vivo; method in brief: as §1
# [16] = target: Nav1.5 (late current) (Homo sapiens, UniProt Q14524); test: Inhibition of recombinant human Nav1.5 late expressed in human HEK293 cells at 100 uM in presence of ATXII by automated Qpatch clamp assay relative to contro; assay type: ADME, cell-based; conditions: HEK293 cells expressing recombinant human Nav1.5
# [17] = system: Enterococcus faecium; test: Antibacterial activity against vancomycin-resistant Enterococcus faecium by CLSI method; assay type: functional
# [18] = system: Staphylococcus aureus; test: Antibacterial activity against methicillin-resistant Staphylococcus aureus USA300 by CLSI method; assay type: functional
# [19] = target: Kv4.3 (KCND3) (Homo sapiens, UniProt Q9UK17); test: Inhibition of recombinant human Kv4.3 expressed in human HEK293 cells at 100 uM measured at end current by automated Qpatch clamp assay relative to control; assay type: ADME, cell-based; conditions: HEK293 cells expressing recombinant human Kv4.3
# [20] = Cmax in ICR (CD-1) mouse at 50 mg/kg, po measured up to 1440 mins by LC-MS/MS analysis; assay type: ADME, organism-based; set-up: route oral, dose 50 mg/kg, time <=1440; conditions: in vivo; method in brief: as §2
# [21] = Clearance in ICR (CD-1) mouse at 10 mg/kg, iv measured up to 1440 mins by LC-MS/MS analysis; assay type: ADME, organism-based; conditions: in vivo; method in brief: as §2
# [22] = AUClast in ICR (CD-1) mouse at 50 mg/kg, po measured up to 1440 mins by LC-MS/MS analysis; assay type: ADME, organism-based; set-up: route oral, dose 50 mg/kg, time <=1440; conditions: in vivo; method in brief: as §2
# [23] = target: Sodium channel protein type 5 subunit alpha (Homo sapiens, UniProt Q14524); test: Activation of recombinant human Nav1.5 late expressed in human HEK293 cells assessed as activation of late current at 100 uM by automated Qpatch clamp assay relative to control; assay type: ADME, cell-based; conditions: hek293, 100 µM
# [24] = target: Cytochrome P450 2C8 (Homo sapiens, UniProt P10632); test: Inhibition of CYP2C8 (unknown origin); assay type: ADME
# [25] = target: CYP1A2 (Homo sapiens, UniProt P05177); test: Inhibition of CYP1A2 (unknown origin) at 10 uM relative to control; assay type: ADME
# [26] = target: Cytochrome P450 2C9 (Homo sapiens, UniProt P11712); test: Inhibition of CYP2C9 (unknown origin); assay type: ADME
# [27] = Metabolic stability in human microsomes assessed as half life; assay type: ADME, Microsome
# Method in brief: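 Run at RTI International. Covers plasma protein binding (mouse, human; percent free), CACO-2 permeability and efflux, and microsomal stability (mouse and human microsomes) giving half-life.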
# CYP2C8, sequence (P10632 whole entry): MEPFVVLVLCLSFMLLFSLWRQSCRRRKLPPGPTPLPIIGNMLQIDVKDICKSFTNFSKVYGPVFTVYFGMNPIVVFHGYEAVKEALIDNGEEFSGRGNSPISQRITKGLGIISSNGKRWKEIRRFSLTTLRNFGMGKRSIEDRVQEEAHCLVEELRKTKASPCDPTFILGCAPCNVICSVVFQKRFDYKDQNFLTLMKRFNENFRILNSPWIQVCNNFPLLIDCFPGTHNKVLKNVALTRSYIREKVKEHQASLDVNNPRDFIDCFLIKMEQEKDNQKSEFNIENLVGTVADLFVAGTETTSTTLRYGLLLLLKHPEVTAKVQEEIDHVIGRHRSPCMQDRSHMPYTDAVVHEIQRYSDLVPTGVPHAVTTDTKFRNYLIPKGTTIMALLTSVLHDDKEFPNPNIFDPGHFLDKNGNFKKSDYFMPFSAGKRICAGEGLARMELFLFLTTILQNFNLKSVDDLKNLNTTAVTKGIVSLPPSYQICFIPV
# Cytochrome P450 2C8, sequence (P10632 whole entry): as above
# Kv4.3 (KCND3), sequence (Q9UK17 whole entry): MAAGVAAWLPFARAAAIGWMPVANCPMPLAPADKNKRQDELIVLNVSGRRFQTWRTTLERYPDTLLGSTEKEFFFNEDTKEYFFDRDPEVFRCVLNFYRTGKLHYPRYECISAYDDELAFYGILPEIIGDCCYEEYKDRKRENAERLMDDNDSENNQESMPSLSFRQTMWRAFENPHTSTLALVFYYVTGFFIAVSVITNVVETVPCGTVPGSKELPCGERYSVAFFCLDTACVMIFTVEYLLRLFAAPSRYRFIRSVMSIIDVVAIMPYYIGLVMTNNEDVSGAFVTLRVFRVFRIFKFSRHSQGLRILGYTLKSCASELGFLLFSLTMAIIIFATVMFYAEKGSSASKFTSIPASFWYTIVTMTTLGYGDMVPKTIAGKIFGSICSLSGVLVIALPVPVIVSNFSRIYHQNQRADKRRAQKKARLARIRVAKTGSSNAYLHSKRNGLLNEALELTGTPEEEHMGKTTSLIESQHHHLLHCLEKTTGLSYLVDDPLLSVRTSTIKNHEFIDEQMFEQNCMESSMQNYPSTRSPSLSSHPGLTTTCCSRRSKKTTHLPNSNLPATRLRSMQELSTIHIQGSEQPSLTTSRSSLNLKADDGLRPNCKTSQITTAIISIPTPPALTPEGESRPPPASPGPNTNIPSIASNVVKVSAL
# Sodium channel protein type 5 subunit alpha, sequence (Q14524 whole entry): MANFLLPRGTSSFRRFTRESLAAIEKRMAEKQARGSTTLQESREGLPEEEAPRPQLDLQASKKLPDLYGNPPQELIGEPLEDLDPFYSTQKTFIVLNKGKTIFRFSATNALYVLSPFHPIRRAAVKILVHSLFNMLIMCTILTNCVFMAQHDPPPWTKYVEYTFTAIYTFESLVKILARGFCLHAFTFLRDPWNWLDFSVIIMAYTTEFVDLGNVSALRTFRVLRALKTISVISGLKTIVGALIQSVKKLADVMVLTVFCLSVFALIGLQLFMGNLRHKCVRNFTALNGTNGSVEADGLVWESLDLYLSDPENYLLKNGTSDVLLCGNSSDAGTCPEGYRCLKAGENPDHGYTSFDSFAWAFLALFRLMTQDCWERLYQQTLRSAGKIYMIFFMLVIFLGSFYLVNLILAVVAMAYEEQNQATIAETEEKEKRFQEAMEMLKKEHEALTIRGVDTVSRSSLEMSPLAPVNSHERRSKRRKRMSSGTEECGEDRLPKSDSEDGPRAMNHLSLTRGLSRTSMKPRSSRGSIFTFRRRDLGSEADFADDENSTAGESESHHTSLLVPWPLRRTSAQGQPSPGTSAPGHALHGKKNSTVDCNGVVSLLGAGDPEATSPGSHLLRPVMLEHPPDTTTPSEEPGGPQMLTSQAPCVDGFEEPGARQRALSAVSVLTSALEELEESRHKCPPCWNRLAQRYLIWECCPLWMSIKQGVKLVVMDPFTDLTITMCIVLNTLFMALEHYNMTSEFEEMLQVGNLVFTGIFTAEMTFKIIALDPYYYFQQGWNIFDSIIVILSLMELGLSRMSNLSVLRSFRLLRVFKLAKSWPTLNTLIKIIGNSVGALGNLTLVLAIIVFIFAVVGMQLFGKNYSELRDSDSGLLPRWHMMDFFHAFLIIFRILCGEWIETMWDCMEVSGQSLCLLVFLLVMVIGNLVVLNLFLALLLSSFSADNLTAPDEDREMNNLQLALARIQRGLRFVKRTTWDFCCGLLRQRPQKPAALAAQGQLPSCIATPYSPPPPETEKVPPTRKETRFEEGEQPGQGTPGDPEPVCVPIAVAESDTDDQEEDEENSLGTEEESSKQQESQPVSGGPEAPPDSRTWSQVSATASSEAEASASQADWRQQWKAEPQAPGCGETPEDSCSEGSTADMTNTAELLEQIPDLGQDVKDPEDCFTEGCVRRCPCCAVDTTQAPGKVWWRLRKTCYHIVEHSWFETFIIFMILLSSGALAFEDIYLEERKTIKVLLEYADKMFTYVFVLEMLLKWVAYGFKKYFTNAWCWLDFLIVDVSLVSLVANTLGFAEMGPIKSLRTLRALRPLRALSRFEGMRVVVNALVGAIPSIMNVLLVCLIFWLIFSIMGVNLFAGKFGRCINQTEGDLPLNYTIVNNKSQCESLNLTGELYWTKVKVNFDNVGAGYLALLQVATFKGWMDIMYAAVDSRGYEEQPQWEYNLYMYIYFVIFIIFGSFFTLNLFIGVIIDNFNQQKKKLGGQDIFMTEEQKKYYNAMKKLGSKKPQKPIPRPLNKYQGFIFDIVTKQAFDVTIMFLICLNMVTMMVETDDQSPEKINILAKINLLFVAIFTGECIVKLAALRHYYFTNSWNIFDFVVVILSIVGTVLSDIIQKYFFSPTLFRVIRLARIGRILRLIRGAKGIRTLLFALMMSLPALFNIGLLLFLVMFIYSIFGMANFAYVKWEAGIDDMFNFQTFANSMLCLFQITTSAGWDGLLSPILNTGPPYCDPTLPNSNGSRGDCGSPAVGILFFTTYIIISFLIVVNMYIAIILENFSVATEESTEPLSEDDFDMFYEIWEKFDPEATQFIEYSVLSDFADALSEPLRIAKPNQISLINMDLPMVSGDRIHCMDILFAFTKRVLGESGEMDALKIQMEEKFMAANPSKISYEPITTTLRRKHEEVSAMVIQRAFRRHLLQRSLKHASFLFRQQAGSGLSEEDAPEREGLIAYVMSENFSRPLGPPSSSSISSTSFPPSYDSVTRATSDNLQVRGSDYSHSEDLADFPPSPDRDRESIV
# CYP2C19, sequence (P33261 whole entry): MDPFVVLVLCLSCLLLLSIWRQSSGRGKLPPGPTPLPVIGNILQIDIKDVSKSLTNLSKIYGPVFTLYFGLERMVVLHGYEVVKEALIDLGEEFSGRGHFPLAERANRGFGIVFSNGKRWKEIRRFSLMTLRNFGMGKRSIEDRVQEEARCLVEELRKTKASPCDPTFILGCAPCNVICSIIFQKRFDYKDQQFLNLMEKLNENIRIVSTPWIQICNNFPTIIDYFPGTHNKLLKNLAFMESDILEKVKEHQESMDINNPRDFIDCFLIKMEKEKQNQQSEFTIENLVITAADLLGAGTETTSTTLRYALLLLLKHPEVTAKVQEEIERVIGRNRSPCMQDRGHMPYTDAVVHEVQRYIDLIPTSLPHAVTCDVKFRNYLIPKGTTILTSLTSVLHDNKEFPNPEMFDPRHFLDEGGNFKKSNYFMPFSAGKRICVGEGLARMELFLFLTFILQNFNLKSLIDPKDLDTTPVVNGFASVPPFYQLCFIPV
# KCNQ1, sequence (P51787 whole entry): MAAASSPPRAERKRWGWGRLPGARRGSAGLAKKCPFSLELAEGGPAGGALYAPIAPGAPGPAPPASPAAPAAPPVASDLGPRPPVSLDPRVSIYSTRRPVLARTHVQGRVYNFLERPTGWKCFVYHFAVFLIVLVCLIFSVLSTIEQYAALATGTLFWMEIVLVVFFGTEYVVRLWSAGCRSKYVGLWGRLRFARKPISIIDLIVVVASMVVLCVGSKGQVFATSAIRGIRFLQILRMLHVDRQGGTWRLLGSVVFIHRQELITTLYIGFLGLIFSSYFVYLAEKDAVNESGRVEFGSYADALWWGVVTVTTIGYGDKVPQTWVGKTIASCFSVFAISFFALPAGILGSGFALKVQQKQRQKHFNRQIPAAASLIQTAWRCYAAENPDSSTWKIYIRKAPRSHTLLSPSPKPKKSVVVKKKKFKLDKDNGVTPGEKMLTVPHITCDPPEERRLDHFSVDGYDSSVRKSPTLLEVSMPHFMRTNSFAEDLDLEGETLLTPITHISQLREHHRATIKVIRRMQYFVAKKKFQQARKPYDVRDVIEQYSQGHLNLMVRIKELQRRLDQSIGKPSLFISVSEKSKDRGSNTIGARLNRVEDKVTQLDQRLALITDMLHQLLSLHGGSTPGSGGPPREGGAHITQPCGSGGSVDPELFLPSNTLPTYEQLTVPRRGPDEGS
# CYP1A2, sequence (P05177 whole entry): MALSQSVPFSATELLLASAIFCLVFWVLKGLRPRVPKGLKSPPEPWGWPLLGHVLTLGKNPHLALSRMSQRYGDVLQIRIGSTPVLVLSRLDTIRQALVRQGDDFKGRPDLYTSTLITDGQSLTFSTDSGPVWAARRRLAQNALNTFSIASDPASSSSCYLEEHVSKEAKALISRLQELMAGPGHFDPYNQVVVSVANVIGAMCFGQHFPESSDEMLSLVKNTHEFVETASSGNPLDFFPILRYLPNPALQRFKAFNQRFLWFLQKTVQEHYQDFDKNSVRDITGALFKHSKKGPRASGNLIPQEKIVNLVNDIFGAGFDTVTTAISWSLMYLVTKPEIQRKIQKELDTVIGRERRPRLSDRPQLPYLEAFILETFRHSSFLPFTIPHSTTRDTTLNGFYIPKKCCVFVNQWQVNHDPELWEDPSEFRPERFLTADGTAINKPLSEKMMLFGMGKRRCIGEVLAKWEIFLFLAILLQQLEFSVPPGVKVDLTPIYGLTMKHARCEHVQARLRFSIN
smiles,measurement,setting,value
COc1ccc2ncc(F)c(C[C@H](O)[C@H]3OC[C@H](NCc4cc5c(nn4)OCCS5)CO3)c2n1,half-life,[1],52 min
same,inhibition at 100 µM,[2],< 25%
same,MIC,[3],4 µg/mL
same,Vd,[4],1 L/kg
same,Activity,[5],12%
same,Activity,[6],Dose-Dependent Effect
same,pIC50,[7],< 3.90
same,inhibition at 10 µM,[8],> 50%
same,half-life,[9],38 min
same,inhibition at 100 µM,[10],< 25%
same,AUC(0-t) at 24 h,[11],2400 ng·h/mL
same,inhibition at 10 µM,[12],> 50%
same,pIC50,[13],< 5.00
same,MIC50,[14],0.5 µg/mL
same,Tmax,[15],10.2 min
same,inhibition at 100 µM,[16],< 25%
same,MIC50,[17],0.25 µg/mL
same,MIC90,[17],1 µg/mL
same,MIC,[18],0.25 µg/mL
same,inhibition at 100 µM,[19],< 25%
same,Cmax,[20],7020 ng/mL
same,clearance,[21],69 mL/min/kg
same,AUC(0-t) at 24 h,[22],5910 ng·h/mL
same,Activity,[23],< 25%
same,pIC50,[24],< 5.00
same,inhibition at 10 µM,[25],> 50%
same,pIC50,[26],< 5.00
same,half-life,[27],94 min
